Test results: ChEMBL document CHEMBL1153413, “Pyranonaphthoquinone lactones: a new class of AKT selective kinase inhibitors alkylate a regulatory loop cysteine” (J Med Chem, 2009)
pIC50: −log10 of the molar value. Activity calls are given as the source filed them. The calls are words filed in the database; no cut-off is given here.

Experiments:
[1] = biological target: T1, RAC-alpha serine/threonine-protein kinase (Homo sapiens, UniProt P31749); assay: Inhibition of AKT at < 10 uM
[2] = biological target: T1, RAC-alpha serine/threonine-protein kinase; assay: Inhibition of AKT
[3] = Cytotoxicity against human MDA468 cells expressing AKT; assay type: functional, cell-based, MDA-MB-468
[4] = biological target: Receptor-type tyrosine-protein kinase FLT3 (Homo sapiens) (UniProt P36888); assay: Inhibition of FLT3 at 1 uM
Receptor-type tyrosine-protein kinase FLT3 (Homo sapiens), sequence (P36888 whole entry): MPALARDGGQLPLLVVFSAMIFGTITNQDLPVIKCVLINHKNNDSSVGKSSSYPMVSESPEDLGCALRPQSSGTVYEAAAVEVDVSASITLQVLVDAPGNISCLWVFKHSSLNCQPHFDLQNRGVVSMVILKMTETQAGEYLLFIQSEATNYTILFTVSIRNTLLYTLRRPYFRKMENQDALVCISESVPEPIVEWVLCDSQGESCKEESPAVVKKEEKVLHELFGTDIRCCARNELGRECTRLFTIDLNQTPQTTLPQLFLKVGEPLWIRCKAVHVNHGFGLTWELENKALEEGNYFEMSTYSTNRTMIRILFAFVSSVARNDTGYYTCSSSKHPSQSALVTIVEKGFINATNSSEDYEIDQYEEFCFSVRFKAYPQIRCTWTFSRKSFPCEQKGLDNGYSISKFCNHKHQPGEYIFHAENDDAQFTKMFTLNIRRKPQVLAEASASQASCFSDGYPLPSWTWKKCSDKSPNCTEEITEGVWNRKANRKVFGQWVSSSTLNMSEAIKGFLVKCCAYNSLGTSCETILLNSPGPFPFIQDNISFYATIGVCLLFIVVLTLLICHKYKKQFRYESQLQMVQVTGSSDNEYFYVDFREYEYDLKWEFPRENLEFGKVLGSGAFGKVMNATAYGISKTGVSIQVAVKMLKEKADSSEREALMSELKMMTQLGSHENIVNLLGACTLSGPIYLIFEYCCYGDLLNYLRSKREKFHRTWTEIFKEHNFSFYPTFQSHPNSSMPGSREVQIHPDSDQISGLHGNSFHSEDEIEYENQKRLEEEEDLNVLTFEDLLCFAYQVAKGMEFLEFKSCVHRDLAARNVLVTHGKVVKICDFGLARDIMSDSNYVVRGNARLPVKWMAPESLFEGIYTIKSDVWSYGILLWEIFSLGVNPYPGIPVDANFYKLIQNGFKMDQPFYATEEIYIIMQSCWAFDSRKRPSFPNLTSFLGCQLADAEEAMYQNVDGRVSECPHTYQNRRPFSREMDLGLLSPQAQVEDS
How it was run: (§1)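 Single-concentration (1 µM) selectivity screen run as an outsourced commercial panel of 45 kinases.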

[5] = biological target: Ribosomal protein S6 kinase beta-1 (Homo sapiens) (UniProt P23443); assay: Inhibition of RPS6KB1 at 1 uM; how it was run: as §1
[6] = biological target: Inhibitor of nuclear factor kappa-B kinase subunit beta (Homo sapiens) (UniProt O14920); assay: Inhibition of IKBKB at 1 uM; how it was run: as §1
[7] = biological target: Tyrosine-protein kinase SYK (Homo sapiens) (UniProt P43405); assay: Inhibition of SYK at 1 uM; how it was run: as §1
[8] = biological target: RAC-alpha serine/threonine-protein kinase (Homo sapiens, UniProt P31749, C310A); assay: Inhibition of AKT C310A mutant
RAC-alpha serine/threonine-protein kinase (Homo sapiens, UniProt P31749, C310A), sequence (P31749 whole entry C310A): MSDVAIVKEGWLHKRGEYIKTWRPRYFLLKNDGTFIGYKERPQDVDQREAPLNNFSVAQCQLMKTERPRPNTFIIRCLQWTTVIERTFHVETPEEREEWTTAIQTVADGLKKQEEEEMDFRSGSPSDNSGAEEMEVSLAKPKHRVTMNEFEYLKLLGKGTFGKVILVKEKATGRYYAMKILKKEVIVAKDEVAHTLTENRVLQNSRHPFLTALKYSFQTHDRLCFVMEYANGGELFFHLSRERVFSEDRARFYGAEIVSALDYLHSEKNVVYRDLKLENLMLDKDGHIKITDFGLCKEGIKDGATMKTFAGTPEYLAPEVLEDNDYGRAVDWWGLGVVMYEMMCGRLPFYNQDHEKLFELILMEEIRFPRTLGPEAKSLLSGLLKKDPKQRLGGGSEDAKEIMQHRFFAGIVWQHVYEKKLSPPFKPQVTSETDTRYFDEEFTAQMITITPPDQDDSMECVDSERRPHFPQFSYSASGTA

[9] = biological target: Epidermal growth factor receptor (Homo sapiens) (UniProt P00533); assay: Inhibition of EGFR at 1 uM; how it was run: as §1
[10] = biological target: Mitogen-activated protein kinase 14 (Homo sapiens) (UniProt Q16539); assay: Inhibition of MAPK14 at 1 uM; how it was run: as §1
[11] = biological target: Serine/threonine-protein kinase Sgk1 (Homo sapiens) (UniProt O00141); assay: Inhibition of SGK at 1 uM; how it was run: as §1
[12] = biological target: Insulin-like growth factor 1 receptor (Homo sapiens) (UniProt P08069); assay: Inhibition of IGF1R at 1 uM; how it was run: as §1
[13] = biological target: Tyrosine-protein kinase CSK (Homo sapiens) (UniProt P41240); assay: Inhibition of CSK at 1 uM; how it was run: as §1
[14] = biological target: High affinity nerve growth factor receptor (Homo sapiens) (UniProt P04629); assay: Inhibition of NTRK1 at 1 uM; how it was run: as §1
[15] = biological target: Protein kinase C theta type (Homo sapiens) (UniProt Q04759); assay: Inhibition of PRKCQ at 1 uM; how it was run: as §1
[16] = biological target: Platelet-derived growth factor receptor beta (Homo sapiens) (UniProt P09619); assay: Inhibition of PDGFRB at 1 uM; how it was run: as §1
[17] = biological target: Mitogen-activated protein kinase 3 (Homo sapiens) (UniProt P27361); assay: Inhibition of MAPK3 at 1 uM; how it was run: as §1
[18] = biological target: Rho-associated protein kinase 1 (Homo sapiens) (UniProt Q13464); assay: Inhibition of ROCK1 at 1 uM; how it was run: as §1
Rho-associated protein kinase 1 (Homo sapiens), sequence (Q13464 2-1354 limits assumed): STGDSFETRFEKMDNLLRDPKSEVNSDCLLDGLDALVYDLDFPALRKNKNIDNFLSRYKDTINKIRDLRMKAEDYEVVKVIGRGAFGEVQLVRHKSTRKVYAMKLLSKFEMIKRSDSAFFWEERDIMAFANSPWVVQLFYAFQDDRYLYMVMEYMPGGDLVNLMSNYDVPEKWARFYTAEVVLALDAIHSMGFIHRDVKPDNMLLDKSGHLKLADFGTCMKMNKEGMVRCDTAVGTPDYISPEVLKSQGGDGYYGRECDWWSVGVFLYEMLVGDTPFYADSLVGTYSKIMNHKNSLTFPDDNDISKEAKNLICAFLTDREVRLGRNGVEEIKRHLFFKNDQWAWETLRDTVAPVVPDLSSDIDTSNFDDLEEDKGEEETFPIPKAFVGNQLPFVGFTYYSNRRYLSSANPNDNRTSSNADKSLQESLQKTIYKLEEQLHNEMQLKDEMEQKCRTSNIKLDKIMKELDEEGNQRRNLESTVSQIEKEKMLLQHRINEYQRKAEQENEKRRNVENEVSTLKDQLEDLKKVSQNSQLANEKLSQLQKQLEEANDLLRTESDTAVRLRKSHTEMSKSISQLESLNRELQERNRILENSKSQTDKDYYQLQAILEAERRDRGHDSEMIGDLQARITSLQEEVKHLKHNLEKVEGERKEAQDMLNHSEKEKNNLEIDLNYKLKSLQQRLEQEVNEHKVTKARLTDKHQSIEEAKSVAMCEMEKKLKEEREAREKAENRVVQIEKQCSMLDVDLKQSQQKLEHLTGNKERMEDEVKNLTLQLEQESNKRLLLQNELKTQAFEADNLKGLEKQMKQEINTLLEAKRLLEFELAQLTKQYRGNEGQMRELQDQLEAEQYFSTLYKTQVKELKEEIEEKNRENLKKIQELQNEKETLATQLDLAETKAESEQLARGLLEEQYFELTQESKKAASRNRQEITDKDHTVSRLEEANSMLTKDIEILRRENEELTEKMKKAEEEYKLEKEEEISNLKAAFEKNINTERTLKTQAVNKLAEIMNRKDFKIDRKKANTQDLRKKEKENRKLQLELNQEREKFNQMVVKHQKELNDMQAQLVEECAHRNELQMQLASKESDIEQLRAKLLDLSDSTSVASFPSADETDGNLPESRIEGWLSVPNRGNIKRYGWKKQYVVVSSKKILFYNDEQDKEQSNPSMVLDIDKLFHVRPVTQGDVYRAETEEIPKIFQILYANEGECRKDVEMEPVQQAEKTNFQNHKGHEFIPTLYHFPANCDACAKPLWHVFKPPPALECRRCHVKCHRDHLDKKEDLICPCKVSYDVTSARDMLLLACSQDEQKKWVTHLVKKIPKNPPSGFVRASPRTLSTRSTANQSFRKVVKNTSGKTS

[19] = biological target: Macrophage colony-stimulating factor 1 receptor (Homo sapiens) (UniProt P07333); assay: Inhibition of CSF1R at 1 uM; how it was run: as §1
[20] = biological target: Receptor tyrosine-protein kinase erbB-4 (Homo sapiens) (UniProt Q15303); assay: Inhibition of ERBB4 at 1 uM; how it was run: as §1
[21] = biological target: Aurora kinase A (Homo sapiens) (UniProt O14965); assay: Inhibition of STK6 at 1 uM; how it was run: as §1
[22] = biological target: Serine/threonine-protein kinase Chk1 (Homo sapiens) (UniProt O14757); assay: Inhibition of CHEK1 at 1 uM; how it was run: as §1
Serine/threonine-protein kinase Chk1 (Homo sapiens), sequence (O14757 whole entry): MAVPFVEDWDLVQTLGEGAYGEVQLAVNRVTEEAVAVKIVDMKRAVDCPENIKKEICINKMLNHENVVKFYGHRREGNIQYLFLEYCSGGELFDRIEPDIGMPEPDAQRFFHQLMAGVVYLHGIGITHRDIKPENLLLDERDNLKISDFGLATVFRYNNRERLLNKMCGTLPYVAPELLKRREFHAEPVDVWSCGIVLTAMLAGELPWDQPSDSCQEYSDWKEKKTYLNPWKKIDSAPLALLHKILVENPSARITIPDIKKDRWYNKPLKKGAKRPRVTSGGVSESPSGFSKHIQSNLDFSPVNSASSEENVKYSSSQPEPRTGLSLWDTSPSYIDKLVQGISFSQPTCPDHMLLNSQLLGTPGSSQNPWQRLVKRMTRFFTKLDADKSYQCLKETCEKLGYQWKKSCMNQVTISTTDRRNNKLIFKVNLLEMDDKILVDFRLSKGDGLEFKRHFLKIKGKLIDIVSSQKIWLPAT

[23] = biological target: Mitogen-activated protein kinase kinase kinase kinase 5 (Homo sapiens) (UniProt Q9Y4K4); assay: Inhibition of MAP4K5 at 1 uM; how it was run: as §1
Mitogen-activated protein kinase kinase kinase kinase 5 (Homo sapiens), sequence (Q9Y4K4 whole entry, looked up): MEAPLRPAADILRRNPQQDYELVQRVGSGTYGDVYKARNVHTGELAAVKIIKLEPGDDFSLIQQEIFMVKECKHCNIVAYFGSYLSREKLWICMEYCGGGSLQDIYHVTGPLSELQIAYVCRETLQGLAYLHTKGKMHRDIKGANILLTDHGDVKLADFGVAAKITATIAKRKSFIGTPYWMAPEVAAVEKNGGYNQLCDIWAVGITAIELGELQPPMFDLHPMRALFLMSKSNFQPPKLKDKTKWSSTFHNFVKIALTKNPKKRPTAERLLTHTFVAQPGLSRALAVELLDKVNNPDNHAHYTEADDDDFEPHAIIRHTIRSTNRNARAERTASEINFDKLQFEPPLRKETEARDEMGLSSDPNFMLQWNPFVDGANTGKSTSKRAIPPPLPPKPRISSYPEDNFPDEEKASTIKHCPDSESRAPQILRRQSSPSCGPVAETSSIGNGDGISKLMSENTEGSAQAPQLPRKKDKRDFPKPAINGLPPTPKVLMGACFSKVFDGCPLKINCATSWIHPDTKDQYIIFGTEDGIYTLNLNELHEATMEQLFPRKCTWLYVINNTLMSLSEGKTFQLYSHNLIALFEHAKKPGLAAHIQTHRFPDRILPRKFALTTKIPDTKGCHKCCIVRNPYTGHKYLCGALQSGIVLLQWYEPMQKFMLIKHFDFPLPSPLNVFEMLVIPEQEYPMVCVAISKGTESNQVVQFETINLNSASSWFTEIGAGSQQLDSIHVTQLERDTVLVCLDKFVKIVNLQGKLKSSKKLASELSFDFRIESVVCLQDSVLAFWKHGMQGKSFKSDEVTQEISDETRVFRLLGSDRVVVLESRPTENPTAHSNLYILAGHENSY

[24] = biological target: Tyrosine-protein kinase Lck (Homo sapiens) (UniProt P06239); assay: Inhibition of LCK at 1 uM; how it was run: as §1
[25] = biological target: Ephrin type-A receptor 1 (Homo sapiens) (UniProt P21709); assay: Inhibition of EPHA1 at 1 uM; how it was run: as §1
[26] = test system: RAC-alpha serine/threonine-protein kinase (Homo sapiens), P31749 [C296A,C310A]; assay: Inhibition of AKT C296A/C310A mutant up to 40 uM
RAC-alpha serine/threonine-protein kinase (Homo sapiens), P31749 [C296A,C310A], sequence (P31749 whole entry C296A/C310A): as the sequence (P31749 whole entry C310A) above, with C296A counted along it

[27] = biological target: Vascular endothelial growth factor receptor 1 (Homo sapiens) (UniProt P17948); assay: Inhibition of FLT1 at 1 uM; how it was run: as §1
[28] = biological target: RAC-alpha serine/threonine-protein kinase (Homo sapiens, UniProt P31749, C296A); assay: Inhibition of AKT C296A mutant
RAC-alpha serine/threonine-protein kinase (Homo sapiens, UniProt P31749, C296A), sequence (P31749 whole entry C296A): as the sequence (P31749 whole entry C310A) above, with C296A, A310C counted along it

[29] = biological target: Serine/threonine-protein kinase Nek2 (Homo sapiens) (UniProt P51955); assay: Inhibition of NEK2 at 1 uM; how it was run: as §1
[30] = biological target: Insulin receptor (Homo sapiens) (UniProt P06213); assay: Inhibition of INSR at 1 uM; how it was run: as §1
[31] = biological target: Cyclin-dependent kinase 2 (Homo sapiens) (UniProt P24941); assay: Inhibition of CDK2/cyclin A at 1 uM; how it was run: as §1
[32] = biological target: Vascular endothelial growth factor receptor 2 (Homo sapiens) (UniProt P35968); assay: Inhibition of KDR at 1 uM; how it was run: as §1
[33] = biological target: Tyrosine-protein kinase Lyn (Homo sapiens) (UniProt P07948); assay: Inhibition of LYN A at 1 uM; how it was run: as §1
[34] = biological target: T1, RAC-alpha serine/threonine-protein kinase; assay: Inhibition of AKT1 at 1 uM; how it was run: as §1
[35] = biological target: Fibroblast growth factor receptor 1 (Homo sapiens) (UniProt P11362); assay: Inhibition of FGFR1 at 1 uM; how it was run: as §1
[36] = biological target: RAC-beta serine/threonine-protein kinase (Homo sapiens) (UniProt P31751); assay: Inhibition of AKT2 at 1 uM; how it was run: as §1
[37] = biological target: Dual specificity mitogen-activated protein kinase kinase 1 (Homo sapiens) (UniProt Q02750); assay: Inhibition of MAP2K1 at 1 uM; how it was run: as §1
[38] = biological target: Tyrosine-protein kinase ABL1 (Homo sapiens) (UniProt P00519); assay: Inhibition of ABL1 at 1 uM; how it was run: as §1
[39] = biological target: Proto-oncogene tyrosine-protein kinase Src (Homo sapiens) (UniProt P12931); assay: Inhibition of SRC at 1 uM; how it was run: as §1
[40] = biological target: Mitogen-activated protein kinase 1 (Homo sapiens) (UniProt P28482); assay: Inhibition of MAPK1 at 1 uM; how it was run: as §1
[41] = biological target: Platelet-derived growth factor receptor alpha (Homo sapiens) (UniProt P16234); assay: Inhibition of PDGFRA at 1 uM; how it was run: as §1
[42] = biological target: Serine/threonine-protein kinase PLK1 (Homo sapiens) (UniProt P53350); assay: Inhibition of PLK1 at 1 uM; how it was run: as §1
[43] = biological target: Tyrosine-protein kinase Fyn (Homo sapiens) (UniProt P06241); assay: Inhibition of FYN at 1 uM; how it was run: as §1
Tyrosine-protein kinase Fyn (Homo sapiens), sequence (P06241 2-537 limits assumed): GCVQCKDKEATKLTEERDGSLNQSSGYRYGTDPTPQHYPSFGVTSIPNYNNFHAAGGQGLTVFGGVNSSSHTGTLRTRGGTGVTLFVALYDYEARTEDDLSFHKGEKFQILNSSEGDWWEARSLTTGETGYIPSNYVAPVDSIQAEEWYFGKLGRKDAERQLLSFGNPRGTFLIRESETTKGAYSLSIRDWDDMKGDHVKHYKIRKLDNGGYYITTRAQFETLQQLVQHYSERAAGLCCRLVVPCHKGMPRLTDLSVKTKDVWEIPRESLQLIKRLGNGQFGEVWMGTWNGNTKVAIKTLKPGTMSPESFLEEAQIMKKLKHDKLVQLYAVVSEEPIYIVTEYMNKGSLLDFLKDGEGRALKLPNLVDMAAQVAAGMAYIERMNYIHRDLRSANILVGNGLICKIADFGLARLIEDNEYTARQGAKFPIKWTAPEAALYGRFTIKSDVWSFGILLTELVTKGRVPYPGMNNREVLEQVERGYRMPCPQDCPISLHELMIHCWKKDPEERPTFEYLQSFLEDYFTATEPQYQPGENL

[44] = biological target: Tyrosine-protein kinase BTK (Homo sapiens) (UniProt Q06187); assay: Inhibition of BTK at 1 uM; how it was run: as §1
[45] = biological target: Focal adhesion kinase 1 (Homo sapiens) (UniProt Q05397); assay: Inhibition of PTK2 at 1 uM; how it was run: as §1
[46] = biological target: Hepatocyte growth factor receptor (Homo sapiens) (UniProt P08581); assay: Inhibition of MET at 1 uM; how it was run: as §1
[47] = biological target: Protein kinase C alpha type (Homo sapiens) (UniProt P17252); assay: Inhibition of PRKCA at 1 uM; how it was run: as §1
[48] = biological target: Tyrosine-protein kinase Yes (Homo sapiens) (UniProt P07947); assay: Inhibition of YES1 at 1 uM; how it was run: as §1
[49] = biological target: cAMP-dependent protein kinase catalytic subunit alpha (Homo sapiens) (UniProt P17612); assay: Inhibition of PRKACA at 1 uM; how it was run: as §1
[50] = biological target: Cyclin-dependent kinase 1/cyclin B1 (Homo sapiens) (UniProt P06493+P14635); assay: Inhibition of CDK1/cyclin B at 1 uM; assay type: protein-complex assay; how it was run: as §1

T1 sequence (P31749 whole entry): as the sequence (P31749 whole entry C310A) above, with A310C counted along it

CCC[C@@H]1O[C@H](CC(=O)OCC)CC2=C1C(=O)c1ccccc1C2=O (racemic)
Activity [1]: inactive

CCC[C@H]1O[C@H](CC(=O)OCC)CC2=C1C(=O)c1ccccc1C2=O (racemic)
Activity [1]: inactive

CCOC(=O)C[C@@H]1CC2=C(C(=O)c3ccccc3C2=O)C(C)(C)O1 (racemic)
Activity [1]: inactive

CCOC(=O)C[C@@H]1CC2=C(C(=O)c3ccccc3C2=O)C2(CCCC2)O1 (racemic)
Activity [1]: inactive

CCOC(=O)C[C@@H]1CC2=C(C(=O)c3ccccc3C2=O)[C@@H](COCc2ccccc2)O1 (racemic)
Activity [1]: inactive

CCOC(=O)C[C@@H]1CC2=C(C(=O)c3ccccc3C2=O)[C@H](c2ccc(N)cc2)O1 (racemic)
Activity [1]: inactive

CCOC(=O)C[C@@H]1CC2=C(C(=O)c3ccccc3C2=O)[C@H](c2ccc(O)cc2)O1 (racemic)
Activity [1]: inactive

CCOC(=O)C[C@@H]1CC2=C(C(=O)c3ccccc3C2=O)[C@H](c2cccc(O)c2)O1 (racemic)
Activity [1]: inactive

O=C1C[C@H]2O[C@H](c3ccsc3)C3=C(C(=O)c4ccccc4C3=O)[C@H]2O1 (stereo in doubt; (+))
pIC50 [2]: 6.91
pIC50 ([3]; Homo sapiens, MDA-MB-468): 6.52

CCOC(=O)C[C@@H]1CC2=C(C(=O)c3ccccc3C2=O)[C@@H](c2ccsc2)O1 (stereo in doubt; (+))
Activity [1]: inactive

O=C1C[C@H]2O[C@H](c3ccsc3)C3=C(C(=O)c4ccccc4C3=O)[C@H]2O1 (stereo in doubt; (-))
pIC50 [2]: 7.00
pIC50 ([3]; mda-mb-468): 6.39

CCOC(=O)C[C@@H]1CC2=C(C(=O)c3ccccc3C2=O)[C@@H](c2ccsc2)O1 (stereo in doubt; (-))
Activity [1]: inactive

CCC[C@H]1O[C@H](CC(=O)O)CC2=C1C(=O)c1c(O)cccc1C2=O [DEOXYFRENOLICIN]
pIC50 [2]: 6.37
pIC50 ([3]; Homo sapiens, MDA-MB-468): 6.48

CCC[C@H]1O[C@@H]2CC(=O)O[C@@H]2C2=C1C(=O)c1c(O)cccc1C2=O [FRENOLICIN B]
pIC50 [2]: 6.70
pIC50 ([3]; Homo sapiens, MDA-MB-468): 7.22

C[C@H]1O[C@@H]2CC(=O)O[C@@H]2C2=C1C(=O)c1c(ccc([C@H]3C[C@@H](N(C)C)[C@H](O)[C@@H](C)O3)c1O)C2=O [LACTOQUINOMYCIN]
inhibition [4]: 4%
inhibition [5]: 16%
inhibition [6]: 41%
inhibition [7]: 2%
pIC50 [8]: 4.41
inhibition [9]: 26%
inhibition [10]: 49%
inhibition [11]: 20%
inhibition [12]: 2%
inhibition [13]: 0%
inhibition [14]: 14%
inhibition [15]: 22%
inhibition [16]: 32%
inhibition [17]: 7%
inhibition [18]: 1%
inhibition [19]: 6%
inhibition [20]: 5%
inhibition [21]: 17%
inhibition [22]: 10%
inhibition [23]: 34%
inhibition [24]: 0%
inhibition [25]: 8%
Activity [26]: inactive
inhibition [27]: 29%
pIC50 [2]: 6.83
pIC50 [28]: 4.52
inhibition [29]: 0%
inhibition [30]: 1%
inhibition [31]: 0%
inhibition [32]: 21%
inhibition [33]: 3%
pIC50 ([3]; Homo sapiens, MDA-MB-468): 7.30
inhibition [34]: 92%
inhibition [35]: 38%
inhibition [36]: 99%
inhibition [37]: 0%
inhibition [38]: 0%
inhibition [39]: 0%
inhibition [40]: 6%
inhibition [41]: 15%
inhibition [42]: 0%
inhibition [43]: 17%
inhibition [44]: 1%
inhibition [45]: 12%
inhibition [46]: 14%
inhibition [47]: 16%
inhibition [48]: 14%
inhibition [49]: 0%
inhibition [50]: 2%
